{"source": "ChEMBL document CHEMBL1932938", "about": "“From COX-2 inhibitor nimesulide to potent anti-cancer agent: synthesis, in vitro, in vivo and pharmacokinetic evaluation” (Eur J Med Chem, 2012)", "key": {"SK-BR-3 [1]": {"system": "SK-BR-3", "assay": "Cell cycle arrest in human SK-BR-3 cells assessed as accumulation at G2/M phase at 5 uM after 3 hrs using propidium iodide staining by FACS analysis", "format": "functional", "method_in_brief": "(§1)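 SKBR-3 cells in RPMI1640 with 10% heat-inactivated FBS at 37 °C and 5% CO₂ were treated for the stated times. Cells were fixed overnight in 70% EtOH at −20 °C, then stained with propidium iodide buffer (38 mM sodium citrate pH 7.5, 69 µM PI, 120 µg/mL RNase A) for 15 min at room temperature in the dark. Up to 1×10⁴ gated cells were analyzed by flow cytometry, giving percent distribution per phase.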"}, "HT-29": {"system": "HT-29", "assay": "Antitumor activity against human HT-29 cells xenografted in BALB/c athymic nu/nu mouse assessed as decrease in tumor size at 5 mg/kg/day, ip administered 5 times per week for 3 weeks", "format": "functional, organism-based", "method_in_brief": "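Athymic BALB/c nu/nu mice received s.c. HT29 cells in Matrigel, 200 µL per site at two flank sites. Treatment started at ~200 mm³: 5 mg/kg/d i.p., five times weekly for three weeks, in 1% DMSO/sesame oil; controls got vehicle. Three mice per group. Tumors were measured twice weekly by caliper, volume = width²×length/2. Tumors were excised and weighed at the end.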"}, "DU-145": {"system": "DU-145", "assay": "Growth inhibition of human DU145 cells after 48 hrs by SRB assay", "format": "functional"}, "SK-BR-3 [2]": {"system": "SK-BR-3", "assay": "Cell cycle arrest in human SK-BR-3 cells assessed as accumulation at G2/M phase at 0.25 uM after 18 hrs using propidium iodide staining by FACS analysis", "format": "functional", "method_in_brief": "as §1"}, "SK-BR-3 [3]": {"system": "SK-BR-3", "assay": "Cell cycle arrest in human SK-BR-3 cells assessed as accumulation at Sub-G1 phase at 0.50 uM after 3 hrs using propidium iodide staining by FACS analysis", "format": "functional"}, "SK-BR-3 [4]": {"system": "SK-BR-3", "assay": "Cell cycle arrest in human SK-BR-3 cells assessed as accumulation at G2/M phase at 5 uM after 18 hrs using propidium iodide staining by FACS analysis", "format": "functional", "method_in_brief": "as §1"}, "SK-BR-3 [5]": {"system": "SK-BR-3", "assay": "Cell cycle arrest in human SK-BR-3 cells assessed as accumulation at Sub-G1 phase at 5 uM after 6 hrs using propidium iodide staining by FACS analysis", "format": "functional"}, "SN12C": {"system": "SN12C", "assay": "Growth inhibition of human SN12C cells after 48 hrs by SRB assay", "format": "functional"}, "SK-BR-3 [6]": {"system": "SK-BR-3", "assay": "Cell cycle arrest in human SK-BR-3 cells assessed as accumulation at Sub-G1 phase at 0.50 uM after 18 hrs using propidium iodide staining by FACS analysis", "format": "functional"}, "SK-BR-3 [7]": {"system": "SK-BR-3", "assay": "Cell cycle arrest in human SK-BR-3 cells assessed as accumulation at G1 phase at 0.25 uM after 3 hrs using propidium iodide staining by FACS analysis", "format": "functional", "method_in_brief": "as §1"}, "SK-OV-3": {"system": "SK-OV-3", "assay": "Growth inhibition of human SKOV3 cells after 48 hrs by SRB assay", "format": "functional"}, "SK-BR-3 [8]": {"system": "SK-BR-3", "assay": "Cell cycle arrest in human SK-BR-3 cells assessed as accumulation at S phase at 0.25 uM after 12 hrs using propidium iodide staining by FACS analysis", "format": "functional"}, "SK-BR-3 [9]": {"system": "SK-BR-3", "assay": "Cell cycle arrest in human SK-BR-3 cells assessed as accumulation at G1 phase at 0.25 uM after 24 hrs using propidium iodide staining by FACS analysis", "format": "functional", "method_in_brief": "as §1"}, "M14": {"system": "M14", "assay": "Growth inhibition of human M14 cells after 48 hrs by SRB assay", "format": "functional"}, "UO-31": {"system": "UO-31", "assay": "Growth inhibition of human UO31 cells after 48 hrs by SRB assay", "format": "functional"}, "SK-BR-3 [10]": {"system": "SK-BR-3", "assay": "Cell cycle arrest in human SK-BR-3 cells assessed as accumulation at S phase at 5 uM after 6 hrs using propidium iodide staining by FACS analysis", "format": "functional"}, "SK-BR-3 [11]": {"system": "SK-BR-3", "assay": "Cell cycle arrest in human SK-BR-3 cells assessed as accumulation at S phase at 0.25 uM after 3 hrs using propidium iodide staining by FACS analysis", "format": "functional"}, "MDA-MB-231": {"system": "MDA-MB-231", "assay": "Growth inhibition of human MDA-MB-231 cells after 48 hrs by SRB assay", "format": "functional"}, "SK-BR-3 [12]": {"system": "SK-BR-3", "assay": "Cell cycle arrest in human SK-BR-3 cells assessed as accumulation at S phase at 0.50 uM after 24 hrs using propidium iodide staining by FACS analysis", "format": "functional"}, "Hs-578T": {"system": "Hs-578T", "assay": "(§2) Growth inhibition of human Hs 578T cells after 48 hrs by SRB assay", "format": "functional"}, "[13]": {"assay": "as §2", "format": "functional"}, "SK-BR-3 [14]": {"system": "SK-BR-3", "assay": "Cell cycle arrest in human SK-BR-3 cells assessed as accumulation at S phase at 5 uM after 18 hrs using propidium iodide staining by FACS analysis", "format": "functional"}, "ACHN": {"system": "ACHN", "assay": "Growth inhibition of human ACHN cells after 48 hrs by SRB assay", "format": "functional"}, "NCI-H226": {"system": "NCI-H226", "assay": "Growth inhibition of human NCI-H226 cells after 48 hrs by SRB assay", "format": "functional"}, "SK-BR-3 [15]": {"system": "SK-BR-3", "assay": "Cell cycle arrest in human SK-BR-3 cells assessed as accumulation at G2/M phase at 0.50 uM after 24 hrs using propidium iodide staining by FACS analysis", "format": "functional", "method_in_brief": "as §1"}, "[16]": {"conditions": "read-out: LC50 (the source's name)"}}, "note": "Activity calls are given as the source filed them. No cut-off for these calls is given here.", "data": [{"smiles": "Cc1ccc(C)c(COc2cc(NC(=O)c3ccc4c(c3)OCO4)ccc2N(C)S(C)(=O)=O)c1", "values": [{"measurement": "Activity", "setting": "SK-BR-3 [1]", "value": 11.57, "unit": "%"}, {"measurement": "Activity", "setting": "HT-29", "value": "Active"}, {"measurement": "growth inhibition (GI)", "setting": "DU-145", "value": "Dose-dependent effect"}, {"measurement": "GI50", "setting": "DU-145; DU-145, 48 h", "value": 159, "unit": "nM"}, {"measurement": "TGI", "setting": "DU-145; DU-145, 48 h", "value": 457, "unit": "nM"}, {"measurement": "CC50", "setting": "DU-145; DU-145, 48 h, read-out: LC50 (the source's name)", "value": "> 100000", "unit": "nM"}, {"measurement": "Activity", "setting": "SK-BR-3 [2]", "value": 10.57, "unit": "%"}, {"measurement": "Activity", "setting": "SK-BR-3 [3]", "value": 3.43, "unit": "%"}, {"measurement": "Activity", "setting": "SK-BR-3 [4]", "value": 21.8, "unit": "%"}, {"measurement": "Activity", "setting": "SK-BR-3 [5]", "value": 3.42, "unit": "%"}, {"measurement": "GI50", "setting": "SN12C", "value": 472, "unit": "nM"}, {"measurement": "TGI", "setting": "SN12C", "value": "> 100000", "unit": "nM"}, {"measurement": "growth inhibition (GI)", "setting": "SN12C", "value": "Dose-dependent effect"}, {"measurement": "CC50", "setting": "SN12C; [16]", "value": "> 100000", "unit": "nM"}, {"measurement": "Activity", "setting": "SK-BR-3 [6]", "value": 8.47, "unit": "%"}, {"measurement": "Activity", "setting": "SK-BR-3 [7]", "value": 69.63, "unit": "%"}, {"measurement": "growth inhibition (GI)", "setting": "SK-OV-3", "value": "Dose-dependent effect"}, {"measurement": "GI50", "setting": "SK-OV-3; SK-OV-3, 48 h", "value": 285, "unit": "nM"}, {"measurement": "TGI", "setting": "SK-OV-3; SK-OV-3, 48 h", "value": "> 100000", "unit": "nM"}, {"measurement": "CC50", "setting": "SK-OV-3; SK-OV-3, 48 h, read-out: LC50 (the source's name)", "value": "> 100000", "unit": "nM"}, {"measurement": "Activity", "setting": "SK-BR-3 [8]", "value": 6.14, "unit": "%"}, {"measurement": "Activity", "setting": "SK-BR-3 [9]", "value": 41.27, "unit": "%"}, {"measurement": "growth inhibition (GI)", "setting": "M14", "value": "Dose-dependent effect"}, {"measurement": "GI50", "setting": "M14; M14, 48 h", "value": 75.7, "unit": "nM"}, {"measurement": "TGI", "setting": "M14; M14, 48 h", "value": 669, "unit": "nM"}, {"measurement": "CC50", "setting": "M14; M14, 48 h, read-out: LC50 (the source's name)", "value": "> 100000", "unit": "nM"}, {"measurement": "growth inhibition (GI)", "setting": "UO-31", "value": "Dose-dependent effect"}, {"measurement": "GI50", "setting": "UO-31; UO-31, 48 h", "value": 395, "unit": "nM"}, {"measurement": "TGI", "setting": "UO-31; UO-31, 48 h", "value": "> 100000", "unit": "nM"}, {"measurement": "Activity", "setting": "SK-BR-3 [10]", "value": 14.61, "unit": "%"}, {"measurement": "Activity", "setting": "SK-BR-3 [11]", "value": 16.34, "unit": "%"}, {"measurement": "growth inhibition (GI)", "setting": "MDA-MB-231", "value": "Dose-dependent effect"}, {"measurement": "GI50", "setting": "MDA-MB-231; MDA-MB-231, 48 h", "value": 256, "unit": "nM"}, {"measurement": "TGI", "setting": "MDA-MB-231; MDA-MB-231, 48 h", "value": 926, "unit": "nM"}, {"measurement": "CC50", "setting": "MDA-MB-231; MDA-MB-231, 48 h, read-out: LC50 (the source's name)", "value": "> 100000", "unit": "nM"}, {"measurement": "Activity", "setting": "SK-BR-3 [12]", "value": 11.21, "unit": "%"}, {"measurement": "growth inhibition (GI)", "setting": "Hs-578T", "value": "Dose-dependent effect"}, {"measurement": "GI50", "setting": "[13]", "value": 87, "unit": "nM"}, {"measurement": "CC50", "setting": "[13]; [16]", "value": "> 100000", "unit": "nM"}, {"measurement": "Activity", "setting": "SK-BR-3 [14]", "value": 6.73, "unit": "%"}, {"measurement": "GI50", "setting": "ACHN", "value": 687, "unit": "nM"}, {"measurement": "TGI", "setting": "ACHN", "value": "> 100000", "unit": "nM"}, {"measurement": "growth inhibition (GI)", "setting": "ACHN", "value": "Dose-dependent effect"}, {"measurement": "CC50", "setting": "ACHN; [16]", "value": "> 100000", "unit": "nM"}, {"measurement": "growth inhibition (GI)", "setting": "NCI-H226", "value": "Dose-dependent effect"}, {"measurement": "GI50", "setting": "NCI-H226; NCI-H226, 48 h", "value": 686, "unit": "nM"}, {"measurement": "TGI", "setting": "NCI-H226; NCI-H226, 48 h", "value": "> 100000", "unit": "nM"}, {"measurement": "CC50", "setting": "NCI-H226; NCI-H226, 48 h, read-out: LC50 (the source's name)", "value": "> 100000", "unit": "nM"}, {"measurement": "Activity", "setting": "SK-BR-3 [15]", "value": 28.14, "unit": "%"}]}]}
